Assay results published in PMC7245055 (Chemical biology & drug design, 2019).
≈ marks a conversion by molar mass, not a printed value. Entries after “also recorded” stand apart in the source; their conditions may differ.

How the values were obtained:
[1] = Thermodynamic turbidimetric aqueous solubility assay; type: physicochemical; details: for aqueous solubility (in words): turbidity at 620 nm in H2O; for solubility: pure water with 1% DMSO, 37 °C, water, kinetic from dmso stock
In short: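 DMSO solutions of test compound were serially diluted from 40 mM to 0.1 mM. Each was diluted 2 μL into ~198 μL pure water and shaken on a rotary shaker at 37 °C for 1–2 h to reach equilibrium solubility. Turbidity was measured as absorbance at 620 nm. Triplicate wells, reported as means ± SD.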

INS-1 β-cells [2] = details: cited from earlier work
INS-1 β cells [3] = experiment: INS-1 cell viability against thapsigargin; type: cell-based, rat; details: TG 18 nM, 72 h, CellTiter-Glo
In short: (§1)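 INS-1 cells were plated in RPMI 1640 with 10% FBS at 5 × 10^3 cells/well and held 24 h at 37 °C. Test compound was pin-transferred, then stressor was added in medium: TG 18 nM or BFA 0.2 μg/mL. After 72 h the medium was removed and CellTiter-Glo (intracellular ATP) added; luminescence was read after 10 min. DMSO without stressor was normalized as 1. Data are means of 3 replicate wells, with 3 independent experiments.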

INS-1 β cells [4] = experiment: INS-1 cell viability against brefeldin A; type: cell-based, rat; details: BFA 0.2 μg/mL, 72 h, CellTiter-Glo
In short: as §1

INS-1 β-cells [5] = experiment: INS-1 β-cell viability against tunicamycin; type: cell-based, rat; details: INS-1 cells, Tm
In short: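 Rat INS-1 cells in RPMI 1640 with 10% FBS were seeded at 5 × 10^3 cells/well and held 24 h at 37 °C. Test compound was added as ten 2-fold serial titration points, then tunicamycin at 0.15 μg/mL final, for 72 h co-treatment. Viability was read as CellTiter-Glo luminescence (ATP) after 10 min. Maximum activity is % rescue, with Tm alone set as 0% and DMSO without Tm as 100%. EC50 was derived by curve fitting. Run in triplicate.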

Row | aqueous solubility (in words) [1] | Compound | β-cell protective activity (in words) (INS-1 β-cells [5]) | also measured
1 |  | Cc1ccc(C)c(CNC(=O)CNC(=O)c2cccc(Cl)c2C)c1 [Compound 5a, 3-Chloro-N-(2-((2,5-dimethylbenzyl)amino)-2-oxoethyl)-2-methylbenzamide] |  | solubility [1]: ~75 µM (≈ 25.9 µg/mL)
2 |  | Cc1c(Cl)cccc1C(=O)NCC(=O)NCCc1ccc(O)cc1 [Compound 5f, 3-Chloro-N-(2-((4-hydroxyphenethyl)amino)-2-oxoethyl)-2-methylbenzamide] |  | solubility [1]: ~200 µM (≈ 69.4 µg/mL)
3 | improved water solubility compare to 1 | Cc1c(Cl)cccc1C(=O)NCC(=O)NCc1ccc(C(F)(F)F)cc1 [Compound 5g, 3-Chloro-2-methyl-N-(2-oxo-2-((4-(trifluoromethyl)benzyl)amino)ethyl)benzamide] |  | 
4 | improved water solubility compare to 1 | COc1cc(CNC(=O)CNC(=O)c2cccc(Cl)c2C)ccc1O [Compound 5h, 3-Chloro-N-(2-((4-hydroxy-3-methoxybenzyl)amino)-2-oxoethyl)-2-methylbenzamide] |  | 
5 |  | O=C(CNC(=O)c1cccc(O)c1)NCc1ccc(C(F)(F)F)cc1 [Compound 5m, 3-Hydroxy-N-(2-oxo-2-((4-(trifluoromethyl)benzyl)amino)ethyl)benzamide] |  | reduction in viability of INS-1 cells treated with TG (INS-1 β cells [3]): significantly reversed; reduction in viability of INS-1 cells treated with BFA (INS-1 β cells [4]): significantly reversed
6 |  | COc1cc(CNC(=O)CNC(=O)c2cccc(O)c2)ccc1O [Compound 5n, 3-Hydroxy-N-(2-((4-hydroxy-3-methoxybenzyl)amino)-2-oxoethyl)benzamide] | significantly compromised activity | 
7 |  | COc1cc(C(=O)NCC(=O)NCc2ccc(C(F)(F)F)cc2)ccc1O [Compound 5o, 4-hydroxy-3-methoxy-N-(2-oxo-2-((4-(trifluoromethyl)benzyl)amino)ethyl)benzamide] | significantly compromised activity | 
8 |  | Cc1c(Cl)cccc1C(=O)NC(C)C(=O)NCc1ccc(C(F)(F)F)cc1 (stereo not shown) [Compound 5p, 3-Chloro-2-methyl-N-(1-oxo-1-((4-(trifluoromethyl)benzyl)amino)propan-2-yl)benzamide] | significantly less or not active | 
9 |  | Cc1c(Cl)cccc1C(=O)NC(Cc1ccc(O)cc1)C(=O)NCc1ccc(C(F)(F)F)cc1 (stereo not shown) [Compound 5q, 3-Chloro-N-(3-(4-hydroxyphenyl)-1-oxo-1-((4-(trifluoromethyl)benzyl)amino)propan-2-yl)-2-methylbenzamide] | significantly less or not active | 

Row | Compound | aqueous solubility (in words) [1] | β-cell protective activity (in words) (INS-1 β-cells [5]) | also measured
10 | Cc1ccc(C)c(NC(=O)c2nnn(-c3cccc(Cl)c3C)c2C)c1 [Compound 1, 1-(3-chloro-2-methylphenyl)-N-(2,5-dimethylphenyl)-5-methyl-1H-1,2,3-triazole-4-carboxamide, reference compound] | poor aqueous solubility; also recorded: limited aqueous solubility; also recorded: aqueous insolubility |  | concentration at which β cell protective activity is exhibited (INS-1 β-cells [2]; narrow range of doses): 5~10 μM; maximal activity (INS-1 β-cells [2]; protection of β cells against ER stress): 97%
